GSIS activator: primary screen for activators of insulin secretion dependent on glucose, INS-1E cells, GLuc reporter luminescence. INS-1E GLuc reporter insulin secretion, 2-3 h. activation, % at 16.6 µM. hit rate 0.61% among 370,000. AID 743287;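 active = lowest replicate activation of at least 40%, so every replicate reaches that level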;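 also: 0% = median of neutral control wells and 100% = median of IBMX positive control wells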
dFosB act: enhances mouse delta FosB homodimer DNA binding | activation, % at 25 µM | P13346 | purified delta FosB, TAMRA-CDK5 oligo fluorescence polarization; percent of positive-control signal above neutral wells | hit rate 0.99% among 340,000;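 active = mean activation above about 17%, with every replicate also reaching it, limit read from the data, passing the limit was not always enough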
HIV Env fusion: HIV envelope-mediated fusion inhibition; HeLa-JRFL Env/CEM21 cell fusion, luciferase; AID 651610; hit rate 1.1% among 360,000; inhibition, % at 12.3 µM;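 active = mean replicate inhibition score of at least 50 and every replicate individually at or above 50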;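 also: 0% = plate neutral controls and 100% = maraviroc near 300 nM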
Cneo AK release: Cryptococcus neoformans lysis via adenylate kinase release. lysis activity, % at 15 µM. C. neoformans lysis, adenylate kinase release luminescence, 4 h; normalised: neutral wells 0, clomiphene wells 100. AID 651654. hit rate 0.2% among 360,000;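 active = mean lysis activity across replicates of at least 80%, whatever share of replicates individually reach that level; inactive = mean lysis activity below 80%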
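Material – Cryptococcus neoformans yeast cells · Quantity – 5 × 10^6 yeast cells/mL · Buffer or medium – YPD medium · Compound – single dose · Timing – 4 h static compound exposure, 37 °C, read 1 h post-reagent · Signal – adenylate kinase release luminescence · Read-out basis – lysis from increased AK signal · Benchmarks – Clomiphene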
Rtt109 HAT inh: inhibitors of Candida albicans Rtt109/Vps75 histone acetyltransferase; purified Rtt109/Vps75, ThioGlo CoA-SH fluorescence, 4 h; inhibition, % at 34.9 µM; hit rate 0.16% among 330,000; AID 540336;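 active = inhibition of at least 50% in every replicate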
Target sequence (Q5AAJ8 whole entry, looked up): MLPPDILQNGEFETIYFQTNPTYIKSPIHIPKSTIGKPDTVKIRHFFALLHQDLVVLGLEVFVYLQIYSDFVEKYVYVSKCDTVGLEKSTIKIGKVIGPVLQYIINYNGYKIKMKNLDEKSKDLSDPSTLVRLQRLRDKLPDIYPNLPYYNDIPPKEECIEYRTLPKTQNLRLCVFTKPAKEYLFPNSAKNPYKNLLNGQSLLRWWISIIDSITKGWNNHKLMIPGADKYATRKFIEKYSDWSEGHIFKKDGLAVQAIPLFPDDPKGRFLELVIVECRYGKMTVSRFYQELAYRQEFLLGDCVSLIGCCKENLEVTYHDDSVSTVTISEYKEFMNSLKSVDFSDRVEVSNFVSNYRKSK
miR122 inh: inhibitors of miR-122 in Huh7 cells. Huh7 miR-122 Renilla luciferase sensor, 48 h; neutral wells = 0, positive control = 100. activation (reporter increase), % at 12.5 µM. hit rate 0.3% among 340,000. AID 602342;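 active = mean replicate activation score at least 90 and every replicate individually at or above 90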;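 also: higher luciferase means less miR-122 activity so hits act as miR-122 inhibitors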
An asterisk follows results filed as active; [ ] = another dose, or the depositor's remark. Hits are enriched below; roughly 2.4% of the tested compounds scored in any of these assays.

`CC(=O)NC[C@H]1[C@@H](c2ccc(-c3cccnc3)cc2)[C@H](CO)N1C(=O)C1CCC1` gave GSIS activator 7, Cneo AK release -1 and miR122 inh 21[16.7 µM].
`C[C@@H]1CN([C@H](C)CO)C(=O)c2cc(NS(=O)(=O)c3ccccc3)ccc2O[C@@H](C)CCCCO[C@@H]1CN(C)C(=O)c1ccncc1` gave GSIS activator 18, HIV Env fusion -3[16.7 µM], Cneo AK release 5 and miR122 inh 3[16.7 µM].
Screening Cc1sc2ncnc(Sc3nnnn3-c3ccc(Cl)cc3)c2c1C returned dFosB act -1, HIV Env fusion 50*, Cneo AK release 4, Rtt109 HAT inh -2 and miR122 inh 4.
Screening Cc1cccc(C2c3[nH]c4ccccc4c3CCN2Cc2cccn2-c2ncccn2)c1 (configuration not stated) returned GSIS activator -11, dFosB act -3, HIV Env fusion -17 and Rtt109 HAT inh 1.
`O=C(C[C@@H]1C[C@@H]2c3cc(NC(=O)C4CCOCC4)ccc3O[C@@H]2[C@@H](CO)O1)NCC1CC1` gave GSIS activator 0, HIV Env fusion -27[16.7 µM], Cneo AK release -1 and miR122 inh -1[16.7 µM].
For O=C(COc1ccc2ccc(=O)oc2c1)NCCN1CCOCC1 the results were GSIS activator -12, HIV Env fusion -5, Cneo AK release -11 and miR122 inh -6.
Screening CC(C)(C)c1ccc(Cn2nnc3c(=O)[nH]c(C4CCN(C(=O)Cc5cccs5)CC4)nc32)cc1 returned dFosB act -27, HIV Env fusion 72*, Cneo AK release 4, Rtt109 HAT inh 24 and miR122 inh -2.
`COc1ccc(NC(=O)Nc2ccc3c(c2)[C@@H]2C[C@@H](CC(=O)NCCc4ccccc4)O[C@@H](CO)[C@@H]2O3)cc1` gave GSIS activator 32, HIV Env fusion 9[16.7 µM], Cneo AK release 18 and miR122 inh 11[16.7 µM].
CCCC12C(=O)C(C)(C(c3ccccc3)=C1c1ccccc1)C1C(=O)N(c3ccc(C)cc3)C(=O)C12 (configuration not stated) was read as GSIS activator 5, dFosB act -6, HIV Env fusion 83* and Rtt109 HAT inh -1.
CN(C)c1ccc2c(c1)[C@@H]1C[C@H](CC(=O)NCc3ccc(-c4ccccc4)cc3)O[C@@H](CO)[C@@H]1O2 was read as GSIS activator -12, HIV Env fusion 80*[16.7 µM], Cneo AK release -2 and miR122 inh 1[16.7 µM].
Screening CN1C(=O)c2cc(NC(=O)C3CCOCC3)ccc2OC[C@@H]2O[C@H](CC(=O)NCc3ccc4c(c3)OCO4)CC[C@@H]21 returned GSIS activator -5, HIV Env fusion -15[16.7 µM] and Cneo AK release -2.
O=C1c2cccc(OCc3ccc(F)cc3)c2CCN1Cc1ccccc1 was read as GSIS activator -26, dFosB act -3, HIV Env fusion 77*, Cneo AK release -2, Rtt109 HAT inh 0 and miR122 inh -5.
Screening COc1ccc(/C=C(/NC(=O)c2cccc([N+](=O)[O-])c2)C(=O)O)cc1OC returned GSIS activator 4, dFosB act -3, HIV Env fusion -2, Rtt109 HAT inh 26 and miR122 inh -11.
`COc1cccc(OCCCN2CCN(S(=O)(=O)c3ccc(NC(C)=O)cc3)CC2)c1` gave dFosB act -6, HIV Env fusion 63*, Rtt109 HAT inh 6 and miR122 inh -5.
Screening COC(=O)[C@]1(Cc2ccccc2)N[C@H](CN(C)S(=O)(=O)c2ccc(-c3ccccc3)cc2)[C@@H]2C(=O)N(Cc3ccccc3)C(=O)[C@@H]21 returned GSIS activator 11, dFosB act -6, HIV Env fusion 59*, Cneo AK release 2, Rtt109 HAT inh -2 and miR122 inh -2.
`CC1Cc2[nH]c(=S)[nH]c(=O)c2C(C(C)C)O1` (configuration not stated) gave GSIS activator -4 and HIV Env fusion -21.
Screening COc1ccc(-c2cnc3c(c2)C(=O)N([C@@H](C)CO)C[C@@H](C)[C@@H](CN(C)S(C)(=O)=O)O3)cc1 returned GSIS activator 40, HIV Env fusion -38[16.7 µM], Cneo AK release 93* and miR122 inh 38[16.7 µM].
For Cc1cccc(NC(=O)C2(c3ccccc3)CCOCC2)c1 the results were GSIS activator -2, dFosB act 4, HIV Env fusion -4 and Rtt109 HAT inh -2.
Screening C[C@H](CO)N1C[C@H](C)[C@@H](CN(C)C(=O)CN(C)C)Oc2ncc(-c3ccc(F)cc3)cc2C1=O returned GSIS activator 4, HIV Env fusion -17[16.7 µM], Cneo AK release -2 and miR122 inh -1[16.7 µM].
`CCCN1C[C@H](C)[C@H](OC)CN(C)C(=O)c2ccc(NC(=O)C3CCOCC3)cc2OC[C@@H]1C` gave GSIS activator 20, HIV Env fusion 12[16.7 µM] and Cneo AK release -40.
COc1cccc(-c2cnc3c(c2)C(=O)N([C@H](C)CO)C[C@H](C)[C@H](CN(C)C(=O)Nc2cccc4ccccc24)O3)c1 was read as GSIS activator -28, HIV Env fusion 89*[16.7 µM], Cneo AK release -5 and miR122 inh -6[16.7 µM].
CCOC(=O)CSc1nnc(-c2cc(OC)c(OC)c(OC)c2)o1 was read as GSIS activator -31, dFosB act -3, HIV Env fusion -20 and Rtt109 HAT inh -6.
C[C@@H]1CN([C@H](C)CO)C(=O)c2cccc(NC(=O)c3ccc(-c4nccs4)cc3)c2O[C@@H]1CN(C)Cc1ccc(C(=O)Nc2ccccc2N)cc1 was read as GSIS activator -7, HIV Env fusion -280[16.7 µM], Cneo AK release -1 and miR122 inh 203*[16.7 µM].
Cc1ccc(OCC(O)CNC(C)c2ccccc2)cc1C (configuration not stated) was read as dFosB act 2, HIV Env fusion 60*, Cneo AK release -1, Rtt109 HAT inh 11 and miR122 inh -23.
`Cc1nc(SCC(=O)Nc2c(C)nn(C)c2C)c2cnn(-c3ccccc3)c2n1` gave dFosB act 7, HIV Env fusion 64*, Cneo AK release 0, Rtt109 HAT inh -3 and miR122 inh -2.
For COc1ccc(C(=O)COC(=O)CSCc2c(C)noc2C)cc1OC the results were GSIS activator 55*, dFosB act -9, Rtt109 HAT inh 9 and miR122 inh -2.
Screening CCCC#Cc1ccc([C@@H]2[C@H]3CN(C(=O)Nc4ccc(F)cc4)CC(=O)N3[C@H]2CO)cc1 returned GSIS activator -12.
`CCCc1nnc2c(N(C)S(=O)(=O)c3ccc(C)cc3)nc3ccccc3n12` gave GSIS activator 68*, dFosB act -1, HIV Env fusion 15 and Rtt109 HAT inh 3.

Assay outcomes: PubChem, Broad Institute
